In ChEMBL document CHEMBL1141431, “Brandisianins A-F, isoflavonoids isolated from Millettia brandisiana in a screening program for death-receptor expression enhancement activity” (J Nat Prod, 2007) one finds IC50, Fold change and Activity data, which are given here for eleven compounds.

Calls of active or inactive are those of the source. The calls are words filed in the database; no cut-off is given here.

One experiment deals with HeLa. Briefly: Cytotoxicity against human HeLa cells. The format is functional, cell-based.
Experiment [1] deals with DLD-1. The experiment is described as follows: Cytotoxicity against human DLD1 cells. The format is functional, cell-based.
In experiment [2] the test system is DLD-1. Briefly: Activation of death-receptor 5 expression in human DLD-1/ SacI cells at 35.0 uM by luciferase assay relative to control. The format is functional. The essentials:
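DLD-1 human colon cancer cells stably carrying pDR5/SacI (human DR5 promoter–luciferase) plated at 2 × 10^5 cells/well in RPMI with 10% FBS, 24 h at 37 °C, 5% CO2, then exposed 24 h to compound (tested at 17.5 and 35.0 µM). Lysed, luciferase substrate added, luminescence read; activity as relative light intensity versus EtOH-treated control cells; luteolin 17.5 µM positive control; n = 3.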

Experiment [3] concerns DLD-1. Briefly: Activation of death-receptor 5 expression in human DLD-1/ SacI cells at 17.5 uM by luciferase assay relative to control. The experiment is classed as functional, cell-based. The essentials:
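DLD-1/SacI (human colon cancer line stably carrying human DR5 promoter–luciferase construct) seeded in RPMI with 10% FBS, 24 h at 37 °C, 5% CO2. Treated with samples (17.5 and 35.0 µM) 24 h. Lysed, luciferase substrate added, luminescence read. Activity expressed as light intensity relative to EtOH-treated control cells. Luteolin 17.5 µM as positive control. Means, n = 3 ± SD.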

As for `O=C1C[C@@H](c2ccc(O)cc2)Oc2cc(O)cc(O)c21` [NARINGENIN], the IC50 in the experiment with HeLa and with DLD-1 [1] was above 25 µM in each case.

Consider `COc1cc2c(cc1O)[C@@H]1Oc3c(cc(OC)c(OC)c3O)[C@@H]1CO2` [BRANDISIANIN F], for which the IC50 in the experiment on HeLa and with DLD-1 [1] was above 25 µM throughout.

`COc1cc(-c2coc3c4c(cc(O)c3c2=O)OC(C)(C)C=C4)c(OC)cc1O`: the IC50 with HeLa and in the experiment with DLD-1 [1] was above 25 µM throughout. In the experiment on DLD-1 [2], this compound yielded a Fold change of 2.4.

In the case of `COc1cc(-c2coc3cc(O)c(CC=C(C)C)c(O)c3c2=O)c(OC)cc1O` [VIRIDIFLORIN], the concentration for half-maximal inhibition (IC50) in the experiment on HeLa and in the experiment on DLD-1 [1] was above 25 µM each time.

On to `COc1cc(-c2coc3cc(O)cc(O)c3c2=O)c(OC)cc1OCC=C(C)C` [BRANDISIANIN A], for which the IC50 in the experiment on HeLa and in the experiment with DLD-1 [1] was above 25 µM in each case.

With `C=C(C)[C@H]1Cc2c(cc(O)c3c(=O)c(-c4cc(OC)c(O)cc4OC)coc23)O1` [BRANDISIANIN B], the results for the IC50 in the experiment on HeLa and in the experiment on DLD-1 [1] were 9.7 µM and above 25 µM, respectively.

As to `COc1cc(-c2coc3cc(O)cc(O)c3c2=O)c(OC)cc1O` [OLIBERGIN A], the IC50 in the experiment with HeLa and in the experiment with DLD-1 [1] was above 25 µM throughout.

In the case of `Oc1cc(O)c2c(c1)O[C@H](c1ccc(O)c(O)c1)[C@H](O)C2` [(-)-EPICATECHIN], the IC50 in the experiment with HeLa and in the experiment on DLD-1 [1] was above 25 µM each time.

With `COc1cc(-c2coc3c4c(cc(O)c3c2=O)O[C@@](C)(CO)C=C4)c(OC)cc1O` [BRANDISIANIN D], the outcome in the experiment with DLD-1 [3] was Active. Further, the IC50 in the experiment with HeLa and in the experiment on DLD-1 [1] was above 25 µM each time. Moreover, in the experiment with DLD-1 [2], the Fold change came to 3.

With `COc1cc(-c2coc3c(C/C=C(\C)CO)c(O)cc(O)c3c2=O)c(OC)cc1O` [BRANDISIANIN E], the IC50 – broadly, the point on the concentration scale where inhibition reaches its midpoint – in the experiment with HeLa is 21.7 µM; in the experiment on DLD-1 [1] it was above 25 µM.

In the case of `COc1cc(-c2coc3c(CC=C(C)C)c(O)cc(O)c3c2=O)c(OC)cc1O` [BRANDISIANIN C], the IC50 is 19.1 µM with HeLa and above 25 µM in the experiment with DLD-1 [1].
